Measurements reported in ChEMBL document CHEMBL1150160, “New scalarane class sesterterpenes from an Indonesian sponge, Phyllospongia sp” (2002).

System: KB
Experiment: Cytotoxicity against human KB cells at 10 ug/mL
Type: functional
Procedure, shortened: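 KB cell growth was measured in the presence of test material at 10 μg/mL. Values are given as percent inhibition of growth.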

Row | Structure (SMILES) | inhibition at 10 µg/mL [%]
1 | CO[C@H]1O[C@@H](C)[C@H]2[C@H]1[C@@]1(C)[C@@H](OC(C)=O)C[C@@H]3[C@@]4(C)CCCC(C)(C)[C@@H]4CC[C@@]3(C)[C@@H]1C[C@@H]2O | 30
2 | CC[C@@]1(C)CCC[C@]2(C)[C@H]3C[C@H](OC(C)=O)[C@]4(C)[C@H]5[C@@H](OC)O[C@@H](C)[C@@H]5[C@@H](O)C[C@H]4[C@]3(C)CC[C@@H]12 | 30
3 | CC(=O)O[C@H]1C[C@H]2[C@]3(C)CC[C@H]4C(C)(C)CCC[C@]4(C)[C@H]3C[C@H](OC(C)=O)[C@]2(C)[C@@H](C=O)[C@@H]1C(C)=O | 30
4 | CC(=O)O[C@@H]1O[C@@H](C)[C@H]2[C@H]1[C@@]1(C)[C@@H](OC(C)=O)C[C@@H]3[C@@]4(C)CCCC(C)(C)[C@@H]4CC[C@@]3(C)[C@@H]1C[C@@H]2OC(C)=O | 30
5 | CC[C@@]1(C)CCC[C@]2(C)[C@H]3C[C@H](OC(C)=O)[C@]4(C)[C@@H]5[C@H]([C@H](C)O[C@H]5O)[C@@H](O)C[C@H]4[C@]3(C)CC[C@@H]12 | 30
6 | CC(=O)O[C@H]1C[C@@H]2[C@@]3(C)CCCC(C)(C)[C@@H]3CC[C@@]2(C)[C@@H]2C[C@H](O)[C@@H](C(C)=O)[C@H](C=O)[C@@]12C | 30
7 | CC(=O)O[C@H]1C[C@H]2[C@@](C)(CC[C@H]3C(C)(C)CCC[C@]23C)[C@@H]2C[C@H](O)[C@@H](C(C)=O)C[C@]21C | 30
8 | CO[C@@H]1O[C@@H](C)[C@H]2[C@H]1[C@@]1(C)[C@@H](OC(C)=O)C[C@@H]3[C@@]4(C)CCCC(C)(C)[C@@H]4CC[C@@]3(C)[C@@H]1C[C@@H]2O | 30
9 | CO[C@](C(=O)O[C@H]1C[C@H]2[C@]3(C)CC[C@H]4C(C)(C)CCC[C@]4(C)[C@H]3C[C@H](OC(C)=O)[C@]2(C)[C@@H](C=O)[C@@H]1C(C)=O)(c1ccccc1)C(F)(F)F | 30
10 | CO[C@@](C(=O)O[C@H]1C[C@H]2[C@]3(C)CC[C@H]4C(C)(C)CCC[C@]4(C)[C@H]3C[C@H](OC(C)=O)[C@]2(C)[C@@H](C=O)[C@@H]1C(C)=O)(c1ccccc1)C(F)(F)F | 30
11 | CO[C@@H]1O[C@](C)(OC)[C@H]2[C@H]1[C@@]1(C)[C@@H](OC(C)=O)C[C@@H]3[C@@]4(C)CCCC(C)(C)[C@@H]4CC[C@@]3(C)[C@@H]1C[C@@H]2O | 30
12 | CC(=O)O[C@H]1C[C@@H]2[C@@]3(C)CCCC(C)(C)[C@@H]3CC[C@@]2(C)[C@@H]2C[C@H](O)[C@@H](C(C)=O)[C@H](O)[C@@]12C | 30
13 | CC(=O)O[C@H]1C[C@@H]2[C@@]3(C)CCCC(C)(C)[C@@H]3CC[C@@]2(C)[C@@H]2C[C@H](O)[C@@H]3[C@H]([C@H](O)O[C@H]3C)[C@@]12C | 30
14 | CC[C@@]1(C)CCC[C@]2(C)[C@H]3C[C@H](OC(C)=O)[C@]4(C)C[C@H](C(C)=O)[C@@H](O)C[C@H]4[C@]3(C)CC[C@@H]12 | 30
15 | CC[C@@]1(C)CCC[C@]2(C)[C@H]3C[C@H](OC(C)=O)[C@]4(C)[C@@H](C=O)[C@H](C(C)=O)[C@@H](O)C[C@H]4[C@]3(C)CC[C@@H]12 | 30
16 | CC[C@@]1(C)CCC[C@]2(C)[C@H]3C[C@H](OC(C)=O)[C@]4(C)[C@H]5[C@H](OC)O[C@@H](C)[C@@H]5[C@@H](O)C[C@H]4[C@]3(C)CC[C@@H]12 | 30
